Data from ChEMBL document CHEMBL5724801, “EUbOPEN Chemogenomics Library - Multiplex” (2024).
Values joined by “and” are separate entries in the source; they are usually repeats but may differ in a detail not shown here. Equal values may be shown once.

Test system: Fibroblast
Assay: Multiplex assay against human fibroblast
Type: toxicity, cell-based
Summary of the method: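 Tubulin, mitochondrial-mass and membrane-permeability phenotypes are per cents of healthy-nucleus cells. Cells were gated by CellPathfinder machine learning into Hoechst high-intensity objects or normal cells, normal cells into healthy, pyknosed or fragmented nuclei, and pyknosed cells into mitotic or apoptotic. Before that, live cells stained at seeding with Hoechst33342, BioTracker Green Microtubule Cytoskeleton Dye, MitoTracker Red and Annexin V Alexa Fluor 680 were imaged on a CQ1 microscope at 37°C and 5% CO2 after compound addition.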

[1] = 12 h, 1 µM, compound concentration 1 uM
[2] = 12 h, 10 µM, compound concentration 10 uM
[3] = 24 h, 1 µM, compound concentration 1 uM
[4] = 24 h, 10 µM, compound concentration 10 uM
[5] = 48 h, 1 µM, compound concentration 1 uM
[6] = 48 h, 10 µM, compound concentration 10 uM

## CC[C@H](Nc1ncnc2[nH]cnc12)c1nc2cccc(F)c2c(=O)n1-c1ccccc1 [IDELALISIB]
[1]
  Population Apoptotic (%): 12.5% and 30.56%
  Population Fragmented Nuclei (%): 8.54% and 3.76%
  Population Healthy Nuclei (%): 58.94% and 76.88%
  Population Hoechst High Intensity Objects (%): 7.17% and 0%
  Population Membrane Permeable-Phenotype (%): 3.45% and 2.8%
  Population Mitochondria Different-Phenotype (%): 10.34% and 11.89%
  Population Mitotic Cells (%): 87.5% and 69.44%
  Population Normal (%): 92.83% and 100%
  Population Pyknosed Nuclei (%): 32.52% and 19.35%
  Population Tubulin-Different-Phenotype (%): 22.76% and 24.48%
  Total Cell Count: 265 and 186
[2]
  Population Apoptotic (%): 7.84% and 18.6%
  Population Fragmented Nuclei (%): 13.24% and 8.44%
  Population Healthy Nuclei (%): 63.47% and 72.44%
  Population Hoechst High Intensity Objects (%): 0%
  Population Membrane Permeable-Phenotype (%): 11.51% and 11.04%
  Population Mitochondria Different-Phenotype (%): 16.55% and 16.56%
  Population Mitotic Cells (%): 92.16% and 81.4%
  Population Normal (%): 100%
  Population Pyknosed Nuclei (%): 23.29% and 19.11%
  Population Tubulin-Different-Phenotype (%): 53.24% and 61.96%
  Total Cell Count: 219 and 225
[3]
  Population Apoptotic (%): 12.5% and 29.41%
  Population Fragmented Nuclei (%): 8.53% and 9.31%
  Population Healthy Nuclei (%): 69.77% and 82.35%
  Population Hoechst High Intensity Objects (%): 5.84% and 0%
  Population Membrane Permeable-Phenotype (%): 6.11% and 1.79%
  Population Mitochondria Different-Phenotype (%): 3.89% and 7.14%
  Population Mitotic Cells (%): 87.5% and 70.59%
  Population Normal (%): 94.16% and 100%
  Population Pyknosed Nuclei (%): 21.71% and 8.33%
  Population Tubulin-Different-Phenotype (%): 16.67% and 20.24%
  Total Cell Count: 274 and 204
[4]
  Population Apoptotic (%): 8.33% and 21.88%
  Population Fragmented Nuclei (%): 9.91% and 5.37%
  Population Healthy Nuclei (%): 73.87% and 79.02%
  Population Hoechst High Intensity Objects (%): 0%
  Population Membrane Permeable-Phenotype (%): 9.15% and 6.79%
  Population Mitochondria Different-Phenotype (%): 15.24% and 12.35%
  Population Mitotic Cells (%): 91.67% and 78.12%
  Population Normal (%): 100%
  Population Pyknosed Nuclei (%): 16.22% and 15.61%
  Population Tubulin-Different-Phenotype (%): 46.95% and 64.2%
  Total Cell Count: 222 and 205
[5]
  Population Apoptotic (%): 40.74% and 37.5%
  Population Fragmented Nuclei (%): 8.52% and 5.13%
  Population Healthy Nuclei (%): 81.48% and 90.77%
  Population Hoechst High Intensity Objects (%): 7.22% and 0%
  Population Membrane Permeable-Phenotype (%): 1.36% and 3.39%
  Population Mitochondria Different-Phenotype (%): 11.36% and 3.39%
  Population Mitotic Cells (%): 59.26% and 62.5%
  Population Normal (%): 92.78% and 100%
  Population Pyknosed Nuclei (%): 10% and 4.1%
  Population Tubulin-Different-Phenotype (%): 9.09% and 16.95%
  Total Cell Count: 291 and 195
[6]
  Population Apoptotic (%): 25% and 23.81%
  Population Fragmented Nuclei (%): 12.65% and 4.81%
  Population Healthy Nuclei (%): 82.45% and 85.1%
  Population Hoechst High Intensity Objects (%): 0%
  Population Membrane Permeable-Phenotype (%): 3.96% and 10.73%
  Population Mitochondria Different-Phenotype (%): 11.39% and 11.3%
  Population Mitotic Cells (%): 75% and 76.19%
  Population Normal (%): 100%
  Population Pyknosed Nuclei (%): 4.9% and 10.1%
  Population Tubulin-Different-Phenotype (%): 30.2% and 57.06%
  Total Cell Count: 245 and 208

## O=S(=O)(c1ccccc1)c1cnc2c(N3CCNCC3)cccc2c1 [INTEPIRDINE]
[1]
  Population Apoptotic (%): 50% and 34%
  Population Fragmented Nuclei (%): 23% and 28%
  Population Healthy Nuclei (%): 67% and 47%
  Population Hoechst High Intensity Objects (%): 3% and 4%
  Population Membrane Permeable-Phenotype (%): 0% and 7%
  Population Mitochondria Different-Phenotype (%): 2% and 7%
  Population Mitotic Cells (%): 50% and 65%
  Population Normal (%): 96% and 95%
  Population Pyknosed Nuclei (%): 9% and 24%
  Population Tubulin-Different-Phenotype (%): 26% and 61%
  Total Cell Count: 212 and 148
[2]
  Population Apoptotic (%): 75% and 61%
  Population Fragmented Nuclei (%): 22% and 43%
  Population Healthy Nuclei (%): 62% and 40%
  Population Hoechst High Intensity Objects (%): 1% and 6%
  Population Membrane Permeable-Phenotype (%): 1% and 5%
  Population Mitochondria Different-Phenotype (%): 8% and 13%
  Population Mitotic Cells (%): 25% and 38%
  Population Normal (%): 98% and 93%
  Population Pyknosed Nuclei (%): 14% and 16%
  Population Tubulin-Different-Phenotype (%): 44% and 68%
  Total Cell Count: 138 and 136
[3]
  Population Apoptotic (%): 54% and 41%
  Population Fragmented Nuclei (%): 16% and 32%
  Population Healthy Nuclei (%): 72% and 44%
  Population Hoechst High Intensity Objects (%): 5% and 0%
  Population Membrane Permeable-Phenotype (%): 2% and 1%
  Population Mitochondria Different-Phenotype (%): 4%
  Population Mitotic Cells (%): 45% and 58%
  Population Normal (%): 94% and 99%
  Population Pyknosed Nuclei (%): 10% and 24%
  Population Tubulin-Different-Phenotype (%): 28% and 59%
  Total Cell Count: 212 and 151
[4]
  Population Apoptotic (%): 40% and 91%
  Population Fragmented Nuclei (%): 28% and 39%
  Population Healthy Nuclei (%): 65% and 50%
  Population Hoechst High Intensity Objects (%): 1% and 4%
  Population Membrane Permeable-Phenotype (%): 0% and 3%
  Population Mitochondria Different-Phenotype (%): 7% and 15%
  Population Normal (%): 98% and 95%
  Population Pyknosed Nuclei (%): 6% and 10%
  Population Tubulin-Different-Phenotype (%): 50% and 67%
  Total Cell Count: 152 and 123
[5]
  Population Apoptotic (%): 66% and 52%
  Population Fragmented Nuclei (%): 22% and 39%
  Population Healthy Nuclei (%): 69% and 45%
  Population Hoechst High Intensity Objects (%): 5% and 3%
  Population Membrane Permeable-Phenotype (%): 0% and 1%
  Population Mitochondria Different-Phenotype (%): 2%
  Population Mitotic Cells (%): 33% and 48%
  Population Normal (%): 94% and 96%
  Population Pyknosed Nuclei (%): 7% and 15%
  Population Tubulin-Different-Phenotype (%): 34% and 54%
  Total Cell Count: 213 and 170
[6]
  Population Apoptotic (%): 63% and 40%
  Population Fragmented Nuclei (%): 23% and 48%
  Population Healthy Nuclei (%): 67% and 38%
  Population Hoechst High Intensity Objects (%): 3% and 6%
  Population Membrane Permeable-Phenotype (%): 1% and 6%
  Population Mitochondria Different-Phenotype (%): 15% and 6%
  Population Mitotic Cells (%): 36% and 60%
  Population Normal (%): 96% and 93%
  Population Pyknosed Nuclei (%): 8% and 12%
  Population Tubulin-Different-Phenotype (%): 47% and 57%
  Total Cell Count: 139 and 125
